Hck-Nef inh – inhibitors of Nef-activated human Hck kinase, primary screen, biochemical, Z-Lyte FRET, 384-well, Hck-YEEI; AID 463187, 2010; Tyrosine-protein kinase HCK (Homo sapiens), P08631; Recombinant Hck-YEEI plus Nef, Z-Lyte FRET kinase assay; 220,000 tested, 0.68% active; inhibition, % at 20 µM;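 active means Hck-Nef kinase inhibition above about 50%, limit read from the data; inactive means inhibition below that limit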;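 further: 0% = DMSO with Hck plus Nef and 100% = Hck alone without Nef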
Runt-CBFb FRET – inhibitors of RUNX1 Runt–CBFb binding, primary screen, biochemical, FRET, Cerulean-Runt, Venus-CBFb, uHTS. Cerulean-Runt/Venus-CBFb FRET ratio 530/480, 1 h. inhibition, % at 20 µM. 220,000 tested, 0.46% active. AID 1496, 2009;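 active means inhibition over about 50% at 20 µM in the single-dose screen, limit read from the data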;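 further: 0% = DMSO wells and 100% = excess unlabeled CBFb competitor control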
Target sequence (Q01196 whole entry, looked up): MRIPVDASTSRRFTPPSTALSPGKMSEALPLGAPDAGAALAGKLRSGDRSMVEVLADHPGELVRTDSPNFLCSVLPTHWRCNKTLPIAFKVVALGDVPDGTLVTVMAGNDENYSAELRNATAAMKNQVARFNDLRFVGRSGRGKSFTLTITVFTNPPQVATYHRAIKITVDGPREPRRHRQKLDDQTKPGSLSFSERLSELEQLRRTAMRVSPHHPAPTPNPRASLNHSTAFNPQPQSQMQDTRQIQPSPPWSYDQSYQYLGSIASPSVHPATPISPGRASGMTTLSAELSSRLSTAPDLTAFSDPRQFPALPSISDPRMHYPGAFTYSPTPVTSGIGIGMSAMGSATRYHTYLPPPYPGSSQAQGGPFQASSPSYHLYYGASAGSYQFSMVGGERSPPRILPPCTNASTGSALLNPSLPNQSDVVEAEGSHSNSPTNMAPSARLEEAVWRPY
Target sequence (Q13951 whole entry, looked up): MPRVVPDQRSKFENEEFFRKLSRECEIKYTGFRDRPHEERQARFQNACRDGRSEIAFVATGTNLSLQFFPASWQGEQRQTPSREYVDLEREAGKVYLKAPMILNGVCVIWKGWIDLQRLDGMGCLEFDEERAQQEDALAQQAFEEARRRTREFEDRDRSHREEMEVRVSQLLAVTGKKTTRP
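Measured by: fluorescence energy transfer, 422 nm excitation, 530/480 nm emission; Assay system: Cerulean-Runt domain; Medium: Tris pH 7.5 buffer with BSA; Measure: loss of energy transfer signal; Controls: 5 µM unlabeled CBFb as full-inhibition high control; Incubation: protein complex preformed 1 h, compound exposure 1 h, room temperature, dark.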
Runt-SMMHC FRET – inhibitors of RUNX1 Runt–CBFb-SMMHC binding, primary screen, biochemical, FRET, Cerulean-Runt, Venus-CBFb-SMMHC, uHTS; Cerulean-Runt/Venus-CBFb-SMMHC FRET ratio 530/480, 1 h; inhibition, % at 20 µM; 220,000 tested, 0.74% active; AID 1434, 2008;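 active means mean inhibition across duplicate retests at 20 µM reaching about 50%, limit read from the data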;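 further: 0% = DMSO wells and 100% = wells with excess untagged CBFb-SMMHC; inhibitors lower the FRET ratio by blocking Runt binding to CBFb-SMMHC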
RanGTP-Imp inh – inhibitors of RanGTP-importin-beta interaction, primary screen, biochemical, FRET, CFP-Ran, YFP-importin-beta, homogeneous | Ran GTPase (GTP-bound) - importin-beta complex | cell-free CFP-Ran/YFP-importin-beta FRET ratio | inhibition, % (concentration not given with the values) | 300,000 tested, 1.1% active | AID 2216, 2009;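 active means more than half of the replicate wells show a fall in the fluorescence ratio signal beyond about 16%, limit read from the data, passing the limit was not always enough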;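 further: 0% = DMSO wells and 100% = Ran loaded with GDP instead of GTP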
Tb hexokinase – Trypanosoma brucei hexokinase 1 inhibitors, primary screen, biochemical, G6PDH-coupled NADH absorbance, MLSCN library; hexokinase 1 [Trypanosoma brucei]; recombinant TbHK1, G6PDH-coupled NADH A340; inhibition, % at 10 µM; 220,000 tested, 0.11% active; AID 1430, 2008;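 active means inhibition of 50% or more in the single-dose primary screen; inactive means inhibition below 50%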
* = called active by the depositor. Compounds with a hit are over-represented: about 1.9% of the library has one in this group of screens.

For O=C(NCCN1CCOCC1)c1c(O)nc2ccccn2c1=O the results were RanGTP-Imp inh 3.
Screening CN(C)c1ccc(CNC(=O)CCS(=O)(=O)c2ccc3c(c2)oc(=O)n3C)cc1 returned RanGTP-Imp inh 0.
`O=[N+]([O-])c1cccc(NC(=S)N2CCOCC2)c1` gave Hck-Nef inh -17, Runt-CBFb FRET 2, Runt-SMMHC FRET -1, RanGTP-Imp inh 68* and Tb hexokinase 6.
For Cc1cc(NC(=O)CSc2nc(-c3ccccc3)nc3c2c(=O)n(C)c(=O)n3C)no1 the results were Hck-Nef inh 21, Runt-CBFb FRET 0, Runt-SMMHC FRET -3, RanGTP-Imp inh 6 and Tb hexokinase -10.
`CCCCN(C(=O)c1ccc(S(=O)(=O)N2CCC(C)CC2)cc1)C1CCS(=O)(=O)C1` (stereo not drawn) gave RanGTP-Imp inh 0.
Screening Cc1ccc(NC(=O)c2ccc(CSc3nnc(C)s3)cc2)cc1 returned Hck-Nef inh -2, Runt-CBFb FRET -1, Runt-SMMHC FRET 3, RanGTP-Imp inh -1 and Tb hexokinase -1.
Screening O=C(O)Cc1ccc2c(c1)N(S(=O)(=O)c1cccc(C(F)(F)F)c1)CC(C(=O)O)O2 (stereo not drawn) returned Hck-Nef inh 1, Runt-CBFb FRET -1, Runt-SMMHC FRET 2, RanGTP-Imp inh 5 and Tb hexokinase 0.
For Nc1nc(-c2cc(O)ccc2[N+](=O)[O-])cc(-c2ccccc2)c1[N+](=O)[O-] the results were RanGTP-Imp inh 34*.
Screening Cc1nn(-c2ccccc2)c2sc(C(=O)NNC(=O)COc3cccc4ccccc34)cc12 returned Hck-Nef inh 3, Runt-CBFb FRET -4, Runt-SMMHC FRET -3, RanGTP-Imp inh 3 and Tb hexokinase -7.
For N#C/C(=C\c1ccc(-c2ccc([N+](=O)[O-])cc2)o1)C(=O)Nc1nc(-c2cccs2)cs1 the results were Hck-Nef inh 67*, Runt-CBFb FRET -5, Runt-SMMHC FRET -12, RanGTP-Imp inh -3 and Tb hexokinase 2.
Screening CCOC(=O)C1CCN(C(=O)c2ccc3nc(-c4ccc(OC)cc4)c(-c4ccc(OC)cc4)nc3c2)CC1 returned RanGTP-Imp inh 24*.
`CCCSc1nc(C)c2cc(C)cc(C)c2n1` gave Hck-Nef inh -1, Runt-CBFb FRET 2, Runt-SMMHC FRET -2, RanGTP-Imp inh -4 and Tb hexokinase -3.
For Cc1c(Br)c(=O)oc2c(C)c(O)ccc12 the results were Hck-Nef inh 39, Runt-CBFb FRET 48, Runt-SMMHC FRET 73*, RanGTP-Imp inh 33* and Tb hexokinase -7.
For Cc1cccn2c(=O)c3cc(C#N)c(=NC(=O)c4ccccc4)n(Cc4ccco4)c3nc12 the results were RanGTP-Imp inh 110*.
Screening CCCn1c(CN2CCN(C(=O)OCC)CC2)nc2cc(NC(=O)CC)ccc21 returned RanGTP-Imp inh 2.
O=C(Nc1ccccc1)c1ccc2nc(-c3ccco3)c(-c3ccco3)nc2c1 was read as Hck-Nef inh 10, Runt-CBFb FRET 1, Runt-SMMHC FRET -31, RanGTP-Imp inh 36* and Tb hexokinase 0.
CCO[C@@H]1OC(C(=O)NC2CC2)=C[C@H](C2CC2)[C@H]1CCCO was read as Hck-Nef inh 26, Runt-CBFb FRET -1, Runt-SMMHC FRET 0, RanGTP-Imp inh 30* and Tb hexokinase -11.
Screening COc1ccc(C/C(N)=N/OC(=O)CCc2ccccc2)cc1 returned RanGTP-Imp inh 2.
S=C(Nc1ccc(N2CCOCC2)cc1)Nc1ccc2nc(-c3ccco3)c(-c3ccco3)nc2c1 was read as Hck-Nef inh 1, Runt-CBFb FRET -95, Runt-SMMHC FRET -388, RanGTP-Imp inh 20* and Tb hexokinase -43.
For CN1CCc2c(sc(NC(=O)c3ccco3)c2C(N)=O)C1 the results were RanGTP-Imp inh 83*.
CSc1nc(SCC(N)=O)c2c3c(sc2n1)CN(C)CC3 was read as Hck-Nef inh 1, Runt-CBFb FRET -2, Runt-SMMHC FRET -4, RanGTP-Imp inh 3 and Tb hexokinase -28.
For C/C=C/C=C/[C@H]1Cc2cc(O)cc(O)c2O1 the results were Hck-Nef inh 45, Runt-CBFb FRET 4, Runt-SMMHC FRET -22, RanGTP-Imp inh 22* and Tb hexokinase -13.
Cc1ccc(C(=O)N2CCCN(c3nc4cc5c(cc4cc3C#N)OCO5)CC2)cc1 was read as RanGTP-Imp inh 113*.

Source: PubChem (several laboratories)
